Experimental data: ChEMBL document CHEMBL1123207, “Synthesis and structure-activity relationships of antibacterial phosphonopeptides incorporating (1-aminoethyl)phosphonic acid and (aminomethyl)phosphonic acid” (1986)
Converted amounts (≈) assume the structure as drawn.

Columns and labels:
Escherichia coli [1] = assay: Compound was tested for its antibacterial activity against Escherichia coli NCIB 8879 strain.; assay type: functional
Enterobacter = assay: Compound was tested for its antibacterial activity against Enterobacter 250002 strain.; assay type: functional
Enterococcus faecalis [2] = assay: Compound was tested for its antibacterial activity against Streptococcus faecalis 58511 strain.; assay type: functional
Salmonella typhimurium = assay: Compound was tested for its antibacterial activity against Salmonella Typhimurium 538003 strain.; assay type: functional, Salmonella enterica subsp. enterica serovar Typhimurium; details: Salmonella enterica
Haemophilus influenzae [3] = assay: Compound was tested for its antibacterial activity against Haemophilus influenzae NCTC 4560 strain.; assay type: functional
Klebsiella aerogenes = assay: Compound was tested for its antibacterial activity against Klebsiella aerogenes 331001 strain.; assay type: functional
Serratia marcescens = assay: Compound was tested for its antibacterial activity against Serratia marcescens ATCC 14756 strain.; assay type: functional
Staphylococcus aureus [4] = assay: Compound was tested for its antibacterial activity against Staphylococcus aureus NCIB 8625 strain.; assay type: functional
Haemophilus influenzae [5] = assay: Compound was tested in vitro for its antibacterial activity against Haemophilus influenzae NCTC 4560 strain.; assay type: functional
Staphylococcus aureus [6] = assay: Compound was tested in vitro for its antibacterial activity against Staphylococcus aureus 561037 strain.; assay type: functional
Escherichia coli [7] = assay: Compound was tested in vitro for its antibacterial activity against Escherichia coli NCIB 8879 strain.; assay type: functional
Enterococcus faecalis [8] = assay: Compound was tested in vitro for its antibacterial activity against Streptococcus faecalis FS5 strain.; assay type: functional
Escherichia coli [9] = assay: In vivo antibacterial activity was measured relative to alafosfalin against Escherichia coli 281007 strain after sc administration.; assay type: functional
How it was run: (§1)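 Mouse septicaemia model infected with E. coli 281007. Compound was dosed at 1, 3 and 5 h after infection, orally (po) for line 13 and subcutaneously (sc) for line 14. Activity is the relative molar activity of the analogue versus the L-Ala-L-Ala(P) reference, with both CD50 values taken in µmol/kg.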

Escherichia coli [10] = assay: In vivo antibacterial activity was measured relative to alafosfalin against Escherichia coli 281007 strain after po administration.; assay type: functional; how it was run: as §1

Row | Compound | MIC (Escherichia coli [1]) [µg/mL] | MIC (Enterobacter) [µg/mL] | MIC (Enterococcus faecalis [2]) [µg/mL] | MIC (Salmonella typhimurium) [µg/mL] | MIC (Haemophilus influenzae [3]) [µg/mL] | MIC (Klebsiella aerogenes) [µg/mL] | MIC (Serratia marcescens) [µg/mL] | MIC (Staphylococcus aureus [4]) [µg/mL] | MIC (Haemophilus influenzae [5]) [µg/mL] | MIC (Staphylococcus aureus [6]) [µg/mL] | MIC (Escherichia coli [7]) [µg/mL] | MIC (Enterococcus faecalis [8]) [µg/mL] | CD50 (Escherichia coli [9]) [relative molar activity] | CD50 (Escherichia coli [10]) [relative molar activity]
1 | C[C@@H](NC(=O)[C@@H](N)CC[S+](C)[O-])P(=O)(O)O (stereo not given in full) | 4 (≈ 14.7 µM) | 32 (≈ 118 µM) | 4 (≈ 14.7 µM) | > 128 | 16 (≈ 58.8 µM) | 4 (≈ 14.7 µM) | 32 (≈ 118 µM) | 8 (≈ 29.4 µM) | – | – | – | – | – | –
2 | C[C@H](N)C(=O)N[C@@H](C)C(=O)N[C@H](C)P(=O)(O)O | – | – | – | – | – | – | – | – | 0.06 (≈ 0.225 µM) | 4 (≈ 15 µM) | 0.5 (≈ 1.87 µM) | 0.06 (≈ 0.225 µM) | – | –
3 | C[C@@H](NC(=O)[C@@H](N)CCCCN=C(N)N)P(=O)(O)O | 0.25 (≈ 0.847 µM) | 2 (≈ 6.77 µM) | 2 (≈ 6.77 µM) | 2 (≈ 6.77 µM) | 64 (≈ 217 µM) | 0.12 (≈ 0.406 µM) | 2 (≈ 6.77 µM) | 128 (≈ 433 µM) | – | – | – | – | – | –
4 | CCC[C@H](NC)C(=O)N[C@@H](CCC)C(=O)N[C@@H](CCC)C(=O)N[C@H](C)P(=O)(O)O | – | – | – | – | – | – | – | – | 0.25 (≈ 0.573 µM) | 8 (≈ 18.3 µM) | 0.5 (≈ 1.15 µM) | 0.06 (≈ 0.137 µM) | – | –
5 | CCC[C@H](NC(=O)[C@H](CCC)NC(=O)[C@@H](NC)C(C)C)C(=O)N[C@H](C)P(=O)(O)O | – | – | – | – | – | – | – | – | 0.25 (≈ 0.573 µM) | > 128 | 16 (≈ 36.7 µM) | 8 (≈ 18.3 µM) | – | –
6 | CCC[C@H](NC(=O)CNC)C(=O)N[C@@H](CCC)C(=O)N[C@H](C)P(=O)(O)O | – | – | – | – | – | – | – | – | 0.015 (≈ 0.038 µM) | 16 (≈ 40.6 µM) | 0.04 (≈ 0.101 µM) | 0.12 (≈ 0.304 µM) | 1.9 | 1.1
7 | CCCSC[C@H](N)C(=O)N[C@H](C)P(=O)(O)O | 0.06 (≈ 0.222 µM) | 0.06 (≈ 0.222 µM) | 2 (≈ 7.4 µM) | 0.25 (≈ 0.925 µM) | 64 (≈ 237 µM) | 0.03 (≈ 0.111 µM) | 0.5 (≈ 1.85 µM) | 8 (≈ 29.6 µM) | – | – | – | – | – | –
8 | CCC[C@H](NC(=O)[C@H](CC(C)C)NC)C(=O)N[C@@H](CCC)C(=O)N[C@H](C)P(=O)(O)O | – | – | – | – | – | – | – | – | 0.25 (≈ 0.555 µM) | 32 (≈ 71 µM) | 2 (≈ 4.44 µM) | 0.25 (≈ 0.555 µM) | – | –
9 | C[C@@H](NC(=O)[C@@H](N)Cc1ccccc1)P(=O)(O)O | 0.5 (≈ 1.84 µM) | 2 (≈ 7.35 µM) | 2 (≈ 7.35 µM) | 32 (≈ 118 µM) | 32 (≈ 118 µM) | 1 (≈ 3.67 µM) | 4 (≈ 14.7 µM) | 4 (≈ 14.7 µM) | – | – | – | – | – | –
10 | C[C@@H](NC(=O)[C@@H](N)CCCN=C(N)N)P(=O)(O)O | 0.25 (≈ 0.889 µM) | 1 (≈ 3.56 µM) | 16 (≈ 56.9 µM) | 32 (≈ 114 µM) | 128 (≈ 455 µM) | < 0.12 | 2 (≈ 7.11 µM) | 16 (≈ 56.9 µM) | 128 (≈ 455 µM) | 16 (≈ 56.9 µM) | 0.25 (≈ 0.889 µM) | 16 (≈ 56.9 µM) | 8.3 | 7.7
11 | C[C@H](N)C(=O)N[C@@H](C)C(=O)N[C@@H](C)C(=O)N[C@H](C)P(=O)(O)O | – | – | – | – | – | – | – | – | 0.06 (≈ 0.177 µM) | 32 (≈ 94.6 µM) | 0.12 (≈ 0.355 µM) | 0.25 (≈ 0.739 µM) | – | –
12 | CSC[C@H](N)C(=O)N[C@H](C)P(=O)(O)O | 0.03 (≈ 0.124 µM) | 0.03 (≈ 0.124 µM) | 2 (≈ 8.26 µM) | 0.25 (≈ 1.03 µM) | 4 (≈ 16.5 µM) | 0.03 (≈ 0.124 µM) | 0.5 (≈ 2.06 µM) | 16 (≈ 66.1 µM) | – | – | – | – | – | –
13 | CSCC[C@H](N)C(=O)N[C@H](C)P(=O)(O)O | 0.25 (≈ 0.976 µM) | 1 (≈ 3.9 µM) | 1 (≈ 3.9 µM) | 8 (≈ 31.2 µM) | 16 (≈ 62.4 µM) | 0.12 (≈ 0.468 µM) | 2 (≈ 7.8 µM) | 1 (≈ 3.9 µM) | – | – | – | – | – | –
14 | CCC[C@H](N)C(=O)N[C@H](C)P(=O)(O)O | 0.03 (≈ 0.134 µM) | 0.25 (≈ 1.12 µM) | 1 (≈ 4.46 µM) | 0.25 (≈ 1.12 µM) | 4 (≈ 17.8 µM) | 0.015 (≈ 0.0669 µM) | 0.5 (≈ 2.23 µM) | 8 (≈ 35.7 µM) | 4 (≈ 17.8 µM) | 8 (≈ 35.7 µM) | 0.03 (≈ 0.134 µM) | 1 (≈ 4.46 µM) | 8.8 | 1.1
15 | C[C@@H](NC(=O)[C@@H](N)CS)P(=O)(O)O | 32 (≈ 140 µM) | > 128 | > 128 | > 128 | > 128 | 16 (≈ 70.1 µM) | > 128 | > 128 | – | – | – | – | – | –
16 | C[C@@H](NC(=O)[C@@H](N)CCC/N=C(\N)N[N+](=O)[O-])P(=O)(O)O | 0.5 (≈ 1.53 µM) | 8 (≈ 24.5 µM) | 2 (≈ 6.13 µM) | 64 (≈ 196 µM) | – | 2 (≈ 6.13 µM) | 4 (≈ 12.3 µM) | 32 (≈ 98.1 µM) | – | – | – | – | – | –
17 | C[C@H](N)C(=O)N[C@@H](C)P(=O)(O)O [ALAFOSFALIN] | 1 (≈ 5.1 µM) | 1 (≈ 5.1 µM) | 2 (≈ 10.2 µM) | 64 (≈ 326 µM) | 64 (≈ 326 µM) | 0.5 (≈ 2.55 µM) | 8 (≈ 40.8 µM) | 32 (≈ 163 µM) | 4 (≈ 20.4 µM) | 4 (≈ 20.4 µM) | 0.5 (≈ 2.55 µM) | 2 (≈ 10.2 µM) | 1 | 1
18 | CNCC(=O)N[C@@H](C)C(=O)N[C@@H](C)C(=O)N[C@H](C)P(=O)(O)O | – | – | – | – | – | – | – | – | 0.03 (≈ 0.0887 µM) | > 128 | 0.016 (≈ 0.0473 µM) | 0.06 (≈ 0.177 µM) | 8 | 1.05
19 | C[C@@H](NC(=O)[C@@H](N)CCS(C)(=O)=O)P(=O)(O)O | 16 (≈ 55.5 µM) | > 128 | 4 (≈ 13.9 µM) | > 128 | 32 (≈ 111 µM) | 32 (≈ 111 µM) | > 128 | 32 (≈ 111 µM) | – | – | – | – | – | –
20 | C[C@@H](NC(=O)[C@@H](N)CF)P(=O)(O)O | 0.25 (≈ 1.17 µM) | 32 (≈ 149 µM) | 32 (≈ 149 µM) | 32 (≈ 149 µM) | 8 (≈ 37.4 µM) | 4 (≈ 18.7 µM) | – | 16 (≈ 74.7 µM) | – | – | – | – | – | –
21 | C[C@@H](NC(=O)[C@@H](N)Cc1cccs1)P(=O)(O)O | 0.5 (≈ 1.8 µM) | 1 (≈ 3.59 µM) | 2 (≈ 7.19 µM) | 4 (≈ 14.4 µM) | 32 (≈ 115 µM) | 0.25 (≈ 0.898 µM) | 4 (≈ 14.4 µM) | 32 (≈ 115 µM) | – | – | – | – | – | –
